Assay results from different studies.
Compare with care: the assays were run in different laboratories.

CCC1=C(C)C2=NC1=Cc1c(C)c(CC)c3[n]1[Fe][n]1c(c(C)c(CCC(=O)O)c1=CC1=NC(=C3)C(C)=C1CCC(=O)O)=C2  logD (shake flask; aqueous buffer; pH 9): 0.552
Cc1c(C(=O)NN2CCCCC2)nc(-c2ccc(Cl)cc2Cl)n1-c1ccc(OS(=O)(=O)CCC(C)(C)C)cc1  logD (shake flask; aqueous buffer; pH 7.4): > 5.8
COC(=O)CN(CC(=O)N[C@@H](Cc1c[nH]cn1)C(=O)OC)Cc1ccccc1  logD (shake flask; PBS; 2 h, pH 7.4): 0.82
O=C(NCCN1CCCC1)c1cc(-c2ccc(CN3CCOCC3)cc2)nc2ccc(F)cc12  logD (shake flask; aqueous buffer; pH 7.4): 2.5
CNC(=O)[C@H](Cc1c[nH]cn1)NC(=O)CN(CCCc1ccccc1)CC(=O)OC  logD (shake flask; PBS; 2 h, pH 7.4): 1.07
CC(C)CN(C[C@@H](O)[C@H](Cc1ccccc1)NC(=O)O[C@H]1CO[C@H]2OCC[C@H]21)S(=O)(=O)c1ccc(N)cc1  logD (shake flask; PBS; pH 5): 2.8
Cc1c(C(=O)N[C@@H]2CCCC[C@H]2O)nc(-c2ccc(Cl)cc2Cl)n1-c1ccc(OS(=O)(=O)CCC(F)(F)F)cc1 (relative stereo)  logD (shake flask; aqueous buffer; pH 7.4): > 4.4
C[C@]1(C(=O)O)CSC(c2ccc(OCCCCCC(=O)O)cc2O)=N1  logD (shake flask; aqueous buffer; pH 7.4): -1.9
CN1C(C(=O)Nc2ccccn2)=C(O)c2ccccc2S1(=O)=O  logD (shake flask; aqueous buffer; 48 h, pH 7.4): -0.31
CN1CCN(c2ccc3nc(-c4ccc5nc(-c6ccc(OCCCC(=O)Nc7ccc(CC(CN(CCN(CC(=O)O)CC(=O)O)CC(=O)O)N(CC(=O)O)CC(=O)O)cc7)cc6)[nH]c5c4)[nH]c3c2)CC1 (stereo not shown)  logD (shake flask; PBS; pH 7.4): -0.5
C[C@]1(C(=O)O)CSC(c2ccc(OCC(=O)O)cc2O)=N1  logD (shake flask; aqueous buffer; pH 7.4): -1.98
CNC(=O)[C@H](Cc1c[nH]cn1)NC(=O)CN(CCCc1ccccc1)CC(=O)O  logD (shake flask; PBS; 2 h, pH 7.4): -1.36
Cc1c(C(=O)N[C@H]2CCC[C@H](O)C2)nc(-c2ccc(Cl)cc2Cl)n1-c1ccc(OS(=O)(=O)CCC(F)(F)F)cc1 (relative stereo)  logD (shake flask; aqueous buffer; pH 7.4): 4.6
N#CCc1ccccc1C#Cc1ccc(CCC(=O)O)c(F)c1  logD (shake flask; PBS; pH 7.4): 1.41
Cc1c(C(=O)Nc2ccc(F)nc2)nc(-c2ccc(Cl)cc2Cl)n1-c1ccc(OS(=O)(=O)CCC(F)(F)F)cc1  logD (shake flask; aqueous buffer; pH 7.4): > 4.3
CCCc1cc2c(N3CCn4c(nnc4C(F)(F)F)C3)nc(OCC[18F])nc2s1  logD (shake flask; aqueous buffer; pH 7.4): 2.06
O=C(C1CCN(c2nnnn2-c2ccccc2)CC1)N1CCCc2c(Cl)cccc21  logD (shake flask; PBS; pH 7.4): 3.6
CCC1=C(C)c2cc3[nH]c(cc4[nH]c(cc5nc(cc1n2)C(C)=C5CC)c(C)c4CC)c(CC)c3C  logD (shake flask; aqueous buffer; pH 9): 1.42
CCOCc1nc2c(N)nc3ccccc3c2n1CC(C)(C)O  logD (shake flask; PBS; pH 7.4): 1.14
CN1CCN(c2ccc3nc(-c4ccc5nc(-c6ccc(OCCCCNC(=S)Nc7ccc(CC(CN(CCN(CC(=O)O)CC(=O)O)CC(=O)O)N(CC(=O)O)CC(=O)O)cc7)cc6)[nH]c5c4)[nH]c3c2)CC1 (stereo not shown)  logD (shake flask; PBS; pH 7.4): -1.4
Cc1c(C(=O)Nc2ccc(C(F)(F)F)nc2)nc(-c2ccc(Cl)cc2Cl)n1-c1ccc(OS(=O)(=O)CCC(F)(F)F)cc1  logD (shake flask; aqueous buffer; pH 7.4): > 4.9
C[C@]1(C(=O)O)CSC(c2ccc(OCCCCCCO)cc2O)=N1  logD (shake flask; aqueous buffer; pH 7.4): 0.21
Cc1c(C(=O)N[C@H]2CCCC[C@H]2N)nc(-c2ccc(Cl)cc2Cl)n1-c1ccc(OS(=O)(=O)CCC(F)(F)F)cc1 (racemic)  logD (shake flask; aqueous buffer; pH 7.4): 3.35
O=C(O)CN(CCCc1ccccc1)CC(=O)N[C@@H](Cc1c[nH]cn1)C(=O)NCc1ccccc1  logD (shake flask; PBS; 2 h, pH 7.4): -0.58
Cc1c(C(=O)N[C@@H]2CCCC[C@@H]2N(C)C)nc(-c2ccc(Cl)cc2Cl)n1-c1ccc(OS(=O)(=O)CCC(F)(F)F)cc1 (relative stereo)  logD (shake flask; aqueous buffer; pH 7.4): 3.8
COc1ccn2c(Nc3ccccc3F)c(-c3ccncn3)nc2c1  logD (pH 7.4): 2.5
CCCCS(=O)(=O)Oc1ccc(-n2c(-c3ccc(Cl)cc3Cl)nc(C(=O)NN3CCCCC3)c2C)cc1  logD (shake flask; aqueous buffer; pH 7.4): 5.1
CNC(=O)[C@H](Cc1c[nH]cn1)NC(=O)CN(CC(=O)O)Cc1ccccc1  logD (shake flask; PBS; 2 h, pH 7.4): -2.29
